In brackets after ≈: the same amount, converted by molar mass. Activity calls are given as the source filed them. The calls are words filed in the database; no cut-off is given here.
Key:
Saccharomyces cerevisiae [1] = experiment: Antifungal activity against Saccharomyces cerevisiae ATCC 204508 up to 60 uM after 16 to 48 hrs; format: functional
Procedure, shortened: (§1)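 MIC determined after 16−48 h incubation, in triplicate, following earlier published protocols; kanamycin and ampicillin as positive controls for bacteria, amphotericin B for S. cerevisiae. S. aureus, S. enterica and S. cerevisiae strains from ATCC.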

Micrococcus luteus [2] = experiment: Antibacterial activity against Micrococcus luteus NRRL B-287 up to 60 uM after 16 to 48 hrs; format: functional; procedure, shortened: as §1
Staphylococcus aureus [3] = experiment: Antibacterial activity against Staphylococcus aureus ATCC 6538 up to 60 uM after 16 to 48 hrs; format: functional; procedure, shortened: as §1
Escherichia coli = experiment: Antibacterial activity against Escherichia coli NRRL B-3708 up to 60 uM after 16 to 48 hrs; format: functional; procedure, shortened: as §1
Hippocampal neurone [4] = experiment: Neuroprotective activity against EtOH-induced damage in Sprague-Dawley rat hippocampal neuron at 0.01 to 0.10 uM after 48 hrs by propidium iodide uptake assay; format: functional, cell-based
Procedure, shortened: (§2)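 Organotypic hippocampal slices from 8-day-old Sprague−Dawley rats in medium with 3.74 μM propidium iodide, with or without 100 mM EtOH plus test agent at varied concentrations, 48 h. Slices then imaged for propidium iodide uptake intensity as a marker of cell damage; post hoc statistical comparison vs control and vs EtOH.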

A549 [5] = experiment: Cytotoxicity against human A549 cells assessed as decrease in cell viability up to 20 uM after 48 hrs by resazurin assay; format: functional, cell-based
Procedure, shortened: (§3)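 A549 non-small-cell lung cells from ATCC, run in triplicate following earlier published protocols; actinomycin D as positive control.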

Salmonella enterica [6] = experiment: Antibacterial activity against Salmonella enterica ATCC 10708 up to 60 uM after 16 to 48 hrs; format: functional; procedure, shortened: as §1
Staphylococcus aureus [7] = experiment: Antibacterial activity against Staphylococcus aureus ATCC 6538 after 16 to 48 hrs; format: functional; procedure, shortened: as §1
HEK293 = experiment: Modulation of unfolded protein response in HEK293 cells after 48 hrs by ASGR-Cluc secretion assay; details: Homo sapiens
Micrococcus luteus [8] = experiment: Antibacterial activity against Micrococcus luteus NRRL B-287 after 16 to 48 hrs; format: functional; procedure, shortened: as §1
Saccharomyces cerevisiae [9] = experiment: Antifungal activity against Saccharomyces cerevisiae ATCC 204508 after 16 to 48 hrs; format: functional; procedure, shortened: as §1
A549 [10] = experiment: Cytotoxicity against human A549 cells assessed as decrease in cell viability after 48 hrs by resazurin assay; format: functional, cell-based; procedure, shortened: as §3
Salmonella enterica [11] = experiment: Antibacterial activity against Salmonella enterica ATCC 10708 after 16 to 48 hrs; format: functional; procedure, shortened: as §1
Hippocampal neurone [12] = experiment: Neuroprotective activity against EtOH-induced damage in Sprague-Dawley rat hippocampal neuron after 48 hrs by propidium iodide uptake assay; format: functional, cell-based; procedure, shortened: as §2
Hippocampal neurone [13] = experiment: Neuroprotective activity against EtOH-induced damage in Sprague-Dawley rat hippocampal neuron at 0.01 uM after 48 hrs by propidium iodide uptake assay; format: functional, cell-based; procedure, shortened: as §2

| SMILES | Activity (Saccharomyces cerevisiae [1]) | Activity (Micrococcus luteus [2]) | Activity (Staphylococcus aureus [3]) | Activity (Escherichia coli) | Activity (A549 [5]) | Activity (Salmonella enterica [6]) | other results |
| --- | --- | --- | --- | --- | --- | --- | --- |
| N[C@@H](COC(=O)c1ccccc1O)C(=O)N[C@@H](CO)C(=O)N[C@H](CCCN(O)C=O)C(=O)NCCC(=O)N[C@@H]1CCCN(O)C1=O | inactive | inactive | inactive | inactive | inactive | inactive | Activity (Hippocampal neurone [4]): Active |
| CNc1ccc(C(N)=O)cc1 | inactive | inactive | inactive | inactive | inactive | inactive | – |
| NC(=O)c1ccc[nH]1 | inactive | inactive | inactive | inactive | inactive | inactive | – |
| CC(C)C[C@@H]1NC(=O)[C@H]2C[C@@H](O)CN2C1=O | inactive | inactive | inactive | inactive | inactive | inactive | – |
| NC(=O)c1ccccc1O | inactive | inactive | inactive | inactive | inactive | inactive | – |
| NC(=O)Cc1ccccc1 | inactive | inactive | inactive | inactive | inactive | inactive | – |
| O=C(NC(CO)CO)c1ccccc1O | inactive | inactive | inactive | inactive | inactive | inactive | – |
| CO[C@H]1CC[C@H](O[C@@H]2C[C@@H]([C@@H](C)/C=C(\C)C(=O)[C@H](C)C[C@H](C)C(=O)O)O[C@@]3(CC[C@@](C)([C@H]4CC[C@@H](C)[C@@]5(O[C@@H]([C@H]6O[C@@](O)(CO)[C@H](C)C[C@@H]6C)C[C@@H]5C)O4)O3)[C@@H]2C)O[C@@H]1C | – | – | – | – | – | – | MIC (Staphylococcus aureus [7]; Staphylococcus aureus, ATCC 6538, read-out: MIC): 0.1 to 3 µM (≈ 0.0851 to 2.55 µg/mL); EC50 (HEK293): 38 nM; MIC (Micrococcus luteus [8]; Micrococcus luteus, NRRL B-287, read-out: MIC): 0.1 to 3 µM (≈ 0.0851 to 2.55 µg/mL); MIC (Saccharomyces cerevisiae [9]): 0.1 to 3 µM; IC50 (A549 [10]; Homo sapiens, A549, 48 h): 1200 nM; MIC (Salmonella enterica [11]; Salmonella enterica, ATCC 10708, read-out: MIC): 0.1 to 3 µM (≈ 0.0851 to 2.55 µg/mL) |
| C[C@H](CO)NC(=O)c1ccccc1O | inactive | inactive | inactive | inactive | inactive | inactive | – |
| OC[C@@H]1COC(c2ccccc2O)=N1 | inactive | inactive | inactive | inactive | inactive | inactive | Activity (Hippocampal neurone [12]): inactive |
| CC1=CC(=O)C[C@]2(C)CC[C@@H](C(C)(C)O)C[C@@H]12 | inactive | inactive | inactive | inactive | – | inactive | – |
| CC(=O)NCCc1ccc(O)cc1 | inactive | inactive | inactive | inactive | inactive | inactive | – |
| COC(=O)C1COC(c2ccccc2O)=N1 (configuration not stated) | inactive | inactive | inactive | inactive | inactive | inactive | – |
| C[C@@H](CO)NC(=O)c1ccccc1O | inactive | inactive | inactive | inactive | inactive | inactive | – |
| O=CN(O)CCC[C@@H](NC(=O)[C@H](CO)NC(=O)[C@H](CO)NC(=O)c1ccccc1O)C(=O)NCCC(=O)N[C@@H]1CCCN(O)C1=O | inactive | inactive | inactive | inactive | inactive | inactive | Activity (Hippocampal neurone [12]): inactive |
| NC(=O)[C@@H]1COC(c2ccccc2O)=N1 | inactive | inactive | inactive | inactive | inactive | inactive | Activity (Hippocampal neurone [13]): Active |
| CO[C@H]1CC[C@H](O[C@@H]2C[C@@H]([C@@H](C)/C=C(\C)C(=O)[C@H](C)C[C@H](C)C(=O)[O-])O[C@@]3(CC[C@@](C)([C@H]4CC[C@@H](C)[C@@]5(O[C@@H]([C@H]6O[C@@](O)(CO)[C@H](C)C[C@@H]6C)C[C@@H]5C)O4)O3)[C@@H]2C)O[C@@H]1C.[Na+] | – | – | – | – | – | – | MIC (Staphylococcus aureus [7]): 0.1 to 3 µM; EC50 (HEK293): 109 nM; MIC (Micrococcus luteus [8]): 0.1 to 3 µM; MIC (Saccharomyces cerevisiae [9]; Saccharomyces cerevisiae, ATCC 204508, read-out: MIC): 0.1 to 3 µM; IC50 (A549 [10]; a549): 1900 nM; MIC (Salmonella enterica [11]): 0.1 to 3 µM |
| O=CN(O)CCC[C@@H](NC(=O)[C@H](CO)NC(=O)[C@@H]1COC(c2ccccc2O)=N1)C(=O)NCCC(=O)N[C@@H]1CCCN(O)C1=O | inactive | inactive | inactive | inactive | inactive | inactive | Activity (Hippocampal neurone [12]): inactive |

— ChEMBL document CHEMBL4004793, “Spoxazomicin D and Oxachelin C, Potent Neuroprotective Carboxamides from the Appalachian Coal Fire-Associated Isolate Streptomyces sp. RM-14-6” (J Nat Prod, 2017)
